Assay results pooled from the literature.
Each line is one published result; the experiments were not run side by side.

The IC50 of `C=C(C)C(=O)Nc1ccc(-c2c(-c3ccc(Oc4nccc(C)n4)c(F)c3)c3c(N)ncnc3n2C)cc1` is reported as 1060 nM (JMSU-1; cell growth or viability; ATP luminescence; 96 h).
`CC(=O)OCCOC(=O)[C@]1(C)CC[C@]2(C)CC[C@]3(C)C4=CC=C5C(=CC(=O)C(O)=C5C)[C@]4(C)CC[C@@]3(C)[C@@H]2C1` has an IC50 of 430 nM (AGS; cell growth or viability; MTT; 48 h).
The IC50 of `COc1c(C)c(OS(=O)(=O)c2ccc3ccccc3c2)c(C)c(OS(=O)(=O)c2ccc3ccccc3c2)c1C(=O)/C=C/c1ccccc1` is reported as greater than 50000 nM (KKU-M213; cell growth or viability; SRB; 72 h).
For `COc1cccc2c1C(=O)c1c(O)c3c(c(O)c1C2=O)C[C@@](O)(C(=O)CO)C[C@@H]3O[C@H]1C[C@H](N)[C@H](O)[C@H](C)O1`, the IC50 was less than 625 nM (AGS; cell growth or viability; MTT; 24 h).
`O=C1NCCc2[nH]c(-c3ccncc3)cc21` gave an IC50 of greater than 10000 nM (EKVX; cell growth or viability).
`Cn1nnc2c(C(=O)N3CCCC3)ncn2c1=O` has an IC50 of 17000 nM (U-87 MG; cell growth or viability; resazurin; 7 days).
`CC1=C(O)C(=O)C=C2C1=CC=C1[C@@]2(C)CC[C@@]2(C)[C@@H]3C[C@](C)(C(=O)OCCCN4C(=O)C5C=CC=CC5C4=O)CC[C@]3(C)CC[C@]12C` (stereo partly drawn) gave an IC50 of 370 nM (AGS; cell growth or viability; MTT; 48 h).
With `Cc1cccc(-n2ncc(Br)c(Br)c2=O)c1` the IC50 was 860 nM (PC-9; cell growth or viability; resazurin; 96 h).
`C=CC(=O)Nc1cc(Nc2nccc(-c3cn(C)c4ccccc34)n2)c(OC)cc1N(C)CCN(C)C` has an IC50 of 4.3 nM (PC-9; cell growth or viability; ATP luminescence; 72 h).
For `COc1ccc(C2=N[C@@H](c3ccc(Cl)cc3)[C@@H](c3ccc(Cl)cc3)N2C(=O)N2CCNC(=O)C2)c(OC(C)C)c1`, the IC50 was 4000 nM (DU-4475; cell growth or viability; MTS; 48 h).
For `CCc1ccc(N2NC(=O)/C(=C/c3ccc(-c4ccc(S(=O)(=O)Nc5nccs5)cc4)o3)C2=O)cc1`, the IC50 was 50000 nM (MEF; cell growth or viability; MTT; 72 h).
For `O=C(c1cc(Cc2n[nH]c(=O)c3ccccc23)ccc1F)N1CCN(C(=O)C2CC2)CC1`, the IC50 was 7600 nM (SK-OV-3; colony formation).
For `COCCCOC(=O)[C@]1(C)CC[C@]2(C)CC[C@]3(C)C4=CC=C5C(=CC(=O)C(O)=C5C)[C@]4(C)CC[C@@]3(C)[C@@H]2C1`, the IC50 was 390 nM (AGS; cell growth or viability; MTT; 48 h).
`CCN1C(=O)N(c2c(F)c(OC)cc(OC)c2F)Cc2cnc3[nH]c(CN4CCOCC4)cc3c21` gave an IC50 of 8.79 nM (JMSU-1; cell growth or viability; ATP luminescence; 96 h).
`COc1ccc(Br)cc1/C=C/C(=O)c1ccc(NC(C)=O)cc1` gave an IC50 of 1000 nM (MEF; cell growth or viability; MTT; 72 h).
With `CC1=C(O)C(=O)C=C2C1=CC=C1[C@@]2(C)CC[C@@]2(C)[C@@H]3C[C@](C)(C(=O)OCCCCCCO)CC[C@]3(C)CC[C@]12C` the IC50 was 360 nM (AGS; cell growth or viability; MTT; 48 h).
With `CCCCN(CCCC)C(=O)c1ncn2c(=O)n(C)nnc12` the IC50 was 27000 nM (U-87 MG; cell growth or viability; resazurin; 7 days).
`CC1=C(O)C(=O)C=C2C1=CC=C1[C@@]2(C)CC[C@@]2(C)[C@@H]3C[C@](C)(C(=O)OCCCCCCCCO)CC[C@]3(C)CC[C@]12C` has an IC50 of 420 nM (AGS; cell growth or viability; MTT; 48 h).
`Cn1nnc2c(C(N)=O)ncn2c1=O` gave an IC50 of 81600 nM (IMR-32; cell growth or viability).
`CC1=C(O)C(=O)C=C2C1=CC=C1[C@@]2(C)CC[C@@]2(C)[C@@H]3C[C@](C)(C(=O)OCCCn4ccc5ccccc54)CC[C@]3(C)CC[C@]12C` has an IC50 of 2100 nM (AGS; cell growth or viability; MTT; 48 h).
For `COc1ccc(/C=C/C(=O)c2cc(Br)ccc(=O)c2O)cc1`, the IC50 was 6000 nM (MEF; cell growth or viability; MTT; 72 h).
